Source: ChEMBL document CHEMBL3393007, “IND-2, a pyrimido[1″,2″:1,5]pyrazolo[3,4-b]quinoline derivative, circumvents multi-drug resistance and causes apoptosis in colon cancer cells” (Bioorg Med Chem, 2015)
Activity calls are given as the source filed them.

Tests used:
[1] = Cytotoxicity against human S1 cells after 72 hrs by MTT assay; assay type: functional, cell-based; conditions: S1, 72 h
In short: (§1)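 Seeding was 6×10^3 cells/well (MDCK, NIH/3T3, MCF-7, MDA-MB-231, LS-180, LS-174, LoVo, S1) after trypsinisation, in DMEM with 10% FBS. Compound at 0.1–100 μM for 72 hr, then MTT (4 mg/mL) for 4 hr. Formazan dissolved in DMSO, absorbance at 570 nm. IC50 by Bliss method; means ± SD, ≥3 experiments in triplicate.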

[2] = Cytotoxicity against human PC3 cells after 72 hrs by MTT assay; assay type: functional, cell-based; conditions: PC-3, 72 h
In short: (§2)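 HCT-116, HCT-15, HT-29, DU-145, PC-3 or HEK293/pcDNA3.1 cells in DMEM with 10% FBS were trypsinised and seeded at 5×10^3 cells/well. They received compound at 0.1–100 μM for 72 hr, then MTT (4 mg/mL) for 4 hr. Formazan was dissolved in DMSO and A570 read. IC50 by Bliss method from survival curves; ≥3 experiments, each in triplicate.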

2008 = assay: Cytotoxicity against human 2008 cells after 72 hrs by MTT assay; assay type: functional, cell-based; conditions: Homo sapiens, 2008, 72 h
In short: (§3)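 MTT assay over 0.1–100 μM with a 72 hr exposure, then 4 hr with MTT (4 mg/mL). Formazan dissolved in DMSO, A570 read. IC50 from survival curves (Bliss method); three independent experiments in triplicate; 100 μM taken as cut-off.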

A2780 = assay: Cytotoxicity against human A2780 cells after 72 hrs by MTT assay; assay type: functional, cell-based; conditions: A2780, 72 h; in short: as §3
HepG2 [3] = assay: Cytotoxicity against human HepG2 cells after 72 hrs by MTT assay; assay type: functional, cell-based; conditions: HepG2, 72 h; in short: as §3
MDCK = assay: Cytotoxicity against MDCK cells after 72 hrs by MTT assay; assay type: cell-based; conditions: Canis lupus familiaris; in short: as §1
[4] = Cytotoxicity against mouse NIH/3T3 cells after 72 hrs by MTT assay; assay type: cell-based; conditions: NIH3T3, 72 h; in short: as §1
HEK293 [5] = assay: Cytotoxicity against HEK293 cells expressing pcDNA3.1 after 72 hrs by MTT assay; assay type: cell-based; conditions: Homo sapiens, HEK293, 72 h; in short: as §2
[6] = Cytotoxicity against human HCT116 cells after 72 hrs by MTT assay; assay type: functional, cell-based; conditions: HCT-116, 72 h; in short: as §2
DU-145 = assay: Cytotoxicity against human DU145 cells after 72 hrs by MTT assay; assay type: functional, cell-based; conditions: DU-145, 72 h; in short: as §2
MDA-MB-231 = assay: Cytotoxicity against human MDA-MB-231 cells after 72 hrs by MTT assay; assay type: functional, cell-based; conditions: MDA-MB-231, 72 h; in short: as §1
MCF7 = assay: Cytotoxicity against human MCF7 cells after 72 hrs by MTT assay; assay type: functional, cell-based; conditions: MCF7, 72 h; in short: as §1
[7] = Cytotoxicity against human HCT15 cells after 72 hrs by MTT assay; assay type: functional, cell-based; conditions: HCT-15, 72 h; in short: as §2
HT-29 = assay: Cytotoxicity against human HT-29 cells after 72 hrs by MTT assay; assay type: functional, cell-based; conditions: HT-29, 72 h; in short: as §2
[8] = Cytotoxicity against human LS180 cells after 72 hrs by MTT assay; assay type: functional, cell-based; conditions: LS180, 72 h; in short: as §1
[9] = Cytotoxicity against human LS174 cells after 72 hrs by MTT assay; assay type: functional, cell-based; conditions: LS174, 72 h; in short: as §1
LoVo = assay: Cytotoxicity against human LoVo cells after 72 hrs by MTT assay; assay type: functional, cell-based; in short: as §1
HCT-116 [10] = assay: Induction of morphological changes in human HCT116 cells at 0.5 to 10 uM after 68 hrs by inverted microscopy; assay type: functional, cell-based
In short: (§4)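 HCT-116, HCT-15 and HEK293 cells were treated with 0, 0.5, 2 or 10 μM for 68 hr. Each treatment was in triplicate. Cells were photographed under an inverted microscope at 20X and representative images shown.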

HCT-15 = assay: Induction of morphological changes in human HCT15 cells at 0.5 to 10 uM after 68 hrs by inverted microscopy; assay type: functional, cell-based; in short: as §4
HEK293 [11] = assay: Induction of morphological changes in HEK293 cells at 0.5 to 10 uM after 68 hrs by inverted microscopy; assay type: cell-based; conditions: human, hek293, 68 h; in short: as §4
[12] = molecular target: T1, Nuclear receptor subfamily 1 group I member 2 (Homo sapiens, UniProt O75469); assay: Transactivation of human PXR expressed in human HepG2 cells co-expressing pGL3-CYP3A4-luciferase gene assessed as increase in CYP3A4 promoter activity at 1 uM after 24 hrs by luciferase reporter gene assay; assay type: ADME, cell-based; conditions: hepg2, 24 h
T1 sequence (O75469 whole entry): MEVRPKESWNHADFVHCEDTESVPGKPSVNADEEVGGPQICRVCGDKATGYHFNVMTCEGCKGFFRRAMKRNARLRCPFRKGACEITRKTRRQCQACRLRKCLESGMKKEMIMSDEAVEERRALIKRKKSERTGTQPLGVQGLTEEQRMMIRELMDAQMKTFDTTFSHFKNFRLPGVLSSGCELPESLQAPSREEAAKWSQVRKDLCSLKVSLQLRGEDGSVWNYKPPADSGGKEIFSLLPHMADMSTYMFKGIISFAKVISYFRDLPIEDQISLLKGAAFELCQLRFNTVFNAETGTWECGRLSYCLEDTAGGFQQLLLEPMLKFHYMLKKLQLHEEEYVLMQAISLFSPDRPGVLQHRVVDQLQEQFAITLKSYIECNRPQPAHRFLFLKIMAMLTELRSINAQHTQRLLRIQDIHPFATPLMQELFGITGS
In short: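 HepG2 cells were transiently cotransfected with pcDNA3-hPXR and pGL3-CYP3A4-luc; after 24 hr they were plated at 10,000/well in phenol red-free DMEM with 5% charcoal-stripped FBS. […] Activity expressed as fold over DMSO; three independent experiments.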

[13] = molecular target: T1, Nuclear receptor subfamily 1 group I member 2; assay: Transactivation of human PXR expressed in human HepG2 cells co-expressing pGL3-CYP3A4-luciferase gene assessed as increase in CYP3A4 promoter activity at 10 uM after 24 hrs by luciferase reporter gene assay; conditions: hepg2, 24 h
HepG2 [14] = assay: Cytotoxicity against human HepG2 cells assessed as reduction in cell viability at 10 uM after 24 hrs by Celltiter-Glo luminescent cell viability assay; assay type: cell-based; conditions: hepg2, 24 h
In short: (§5)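 Viability of HepG2 cells was measured in parallel with the PXR reporter assay. Cells were transfected, plated at 10,000/well in phenol red-free DMEM with 5% charcoal/dextran-treated FBS, and treated 24 hr with 1 or 10 μM or DMSO. ATP was quantified by CellTiter-Glo luminescence. Means ± SD of triplicates, t-test versus DMSO.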

HepG2 [15] = assay: Cytotoxicity against human HepG2 cells assessed as reduction in cell viability at 1 uM after 24 hrs by Celltiter-Glo luminescent cell viability assay; assay type: cell-based; conditions: hepg2, 24 h; in short: as §5
HEK293 [16] = assay: Cytotoxicity against HEK293 cells expressing ABCB1 gene assessed as reduction in cell viability at 0.001 to 100 uM after 72 hrs by MTT assay; assay type: functional, cell-based; conditions: Homo sapiens
In short: (§6)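 HEK293 stably overexpressing ABCB1 or ABCG2 (R2), with empty-vector HEK293/pcDNA3.1 as the parental control, grown in DMEM with 10% FBS at 37 °C and 5% CO2. Cells were trypsinised and seeded at 5×10^3 cells/well, then exposed to serial concentrations for 72 hr. MTT (4 mg/mL) was added for 4 hr, formazan dissolved in DMSO, and A570 read. IC50 from survival curves (Bliss method), means ± SD of triplicates.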

HEK293 [17] = assay: Cytotoxicity against HEK293 cells expressing ABCG2 gene assessed as reduction in cell viability at 0.001 to 100 uM after 72 hrs by MTT assay; assay type: functional, cell-based; conditions: Homo sapiens; in short: as §6
[18] = Cytotoxicity against drug-resistant human S1-M1-80 cells expressing ABCG2 G482 mutant after 72 hrs by MTT assay relative to SN-38; assay type: functional
[19] = Cytotoxicity against drug-resistant human S1-M1-80 cells expressing ABCG2 G482 mutant after 72 hrs by MTT assay relative to topotecan; assay type: functional
HCT-116 [20] = assay: Induction of mitochondrial membrane potential loss in human HCT116 cells at 1 uM after 4 hrs by mitotracker red and Alexa Fluor 488 annexin V staining based flow cytometry; assay type: functional
In short: (§7)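 HCT-116 cells in 6-well plates, in complete medium, were exposed to 0, 1 or 10 μM for 4 hr. Harvested cells were stained with MitoTracker Red (4 μL of 10 μM working solution per mL) for 30 min at 37 °C, washed, then given Alexa Fluor 488 annexin V for 15 min in annexin-binding buffer. Flow cytometry emission at 530 and 585 nm; two independent experiments in triplicate.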

HCT-116 [21] = assay: Induction of mitochondrial membrane potential loss in human HCT116 cells at 10 uM after 4 hrs by mitotracker red and Alexa Fluor 488 annexin V staining based flow cytometry; assay type: functional; in short: as §7
HCT-116 [22] = assay: Induction of mitochondrial membrane potential loss in human HCT116 cells after 4 hrs by mitotracker red and Alexa Fluor 488 annexin V staining based flow cytometry; assay type: functional, cell-based; in short: as §7
HCT-116 [23] = assay: Induction of DNA fragmentation in human HCT116 cells at 2.5 uM after 6 hrs by ethidium bromide staining based agarose gel electrophoresis; assay type: functional, cell-based
In short: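 HCT-116 cells were cultured with or without 2.5 μM for 6 hr. Genomic DNA was extracted with a purification kit, resolved on 1% agarose gels at 40 V, stained with ethidium bromide and photographed, with untreated DNA loaded at 500 ng and 1 μg.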

Homo sapiens = species: Homo sapiens; assay: Cytotoxicity against drug-resistant human S1-M1-80 cells expressing ABCG2 G482 mutant after 72 hrs by MTT assay; assay type: functional, cell-based
In short: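 S1-M1-80 colon cells (G482 mutant ABCG2), maintained in medium with 80 μM mitoxantrone, tested by MTT alongside parental S1. 72 hr exposure, MTT 4 hr, DMSO solubilisation, A570. IC50 by Bliss method; SN-38 and topotecan run as comparators; means ± SD of triplicate determinations.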

Structure (SMILES) | IC50 [1] [µM] | IC50 [2] [µM] | IC50 2008 [µM] | IC50 (A2780) [µM] | IC50 (HepG2 [3]) [µM] | IC50 (MDCK) [µM] | IC50 [4] [µM] | IC50 (HEK293 [5]) [µM] | IC50 [6] [µM] | IC50 (DU-145) [µM] | Activity (HepG2 [14]) | other results
Cc1cc(=O)n2nc3nc4ccccc4cc3c2[nH]1 | 63.6 | 46.5 | 88.6 | 74.3 | 89.5 | > 100 | 98.4 | 69.6 | – | – | – | –
Cc1cc(NCCN(C)C)n2nc3nc4ccccc4cc3c2n1 | 69.8 | 79.8 | > 100 | > 100 | > 100 | > 100 | > 100 | 93.4 | 65.8 | 59.9 | – | IC50 (MDA-MB-231): 48.7 µM
Cc1cc(Cl)n2nc3nc4ccccc4cc3c2n1 | 0.8 | 0.9 | 17.4 | 11.6 | 9.7 | 19.7 | 23.6 | 7.8 | 0.6 | 1.2 | Toxic | IC50 (MCF7): 7.4 µM; IC50 [7]: 0.671 µM; IC50 (HT-29): 0.791 µM; IC50 [8]: 1.02 µM; IC50 [9]: 0.875 µM; IC50 (LoVo): 0.994 µM; Activity (HCT-116 [10]): Active; Activity (HCT-15): Active; Activity (HEK293 [11]): Toxic; Activity [12]: Not Active; Activity [13]: Not Active; Activity (HepG2 [15]): Non-toxic; Activity (HEK293 [16]): Active; Activity (HEK293 [17]): Active; fold change (FC) [18]: 3; fold change (FC) [19]: 3; Activity (HCT-116 [20]): 68.46%; Activity (HCT-116 [21]): 98.36%; Activity (HCT-116 [22]): Dose-dependent effect; Activity (HCT-116 [23]): Active
CO[C@H]1/C=C/O[C@@]2(C)Oc3c(C)c(O)c4c(O)c(c(/C=N/N5CCN(C)CC5)c(O)c4c3C2=O)NC(=O)/C(C)=C\C=C\[C@H](C)[C@H](O)[C@@H](C)[C@@H](O)[C@@H](C)[C@H](OC(C)=O)[C@@H]1C [RIFAMPIN] | – | – | – | – | – | – | – | – | – | – | Toxic | –
CCc1c2c(nc3ccc(O)cc13)-c1cc3c(c(=O)n1C2)COC(=O)[C@]3(O)CC | – | – | – | – | – | – | – | – | – | – | – | Activity (Homo sapiens): inactive
